Bioassay records deposited in PubChem by Sanford-Burnham Center for Chemical Genomics.
Shown are actives, neighbours in structure and some others; about 4.1% of the full set was active somewhere.
Apaf1 inhib = inhibitors of human Apaf-1 apoptosome | reconstituted apoptosome caspase-3 activity, DEVD-Rh110 fluorescence | O14727 | actives 0.71% (n = 330,000) | inhibition, % at 20 µM; active means inhibition of at least 40% at 20 µM;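 further: plate controls were DMSO wells for no effect and DEVD-CHO caspase inhibitor wells for full effect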
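System – cell-free apoptosome with Apaf-1, procaspase-3 and caspase-9 · Buffer or medium – pH 7.5 Hepes buffer with CHAPS, BSA, DTT · Also added – cytochrome c with DEVD-Rh110 · Times – 30 min compound preincubation, 50 min activation, room temperature · Technique – Rh110 fluorescence intensity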
UPR CHOP act = apoptotic UPR (CHOP) activation. CHO-CHOP luciferase reporter, luminescence; percent of tunicamycin response over DMSO baseline. activation, % at 10 µM. actives 0.34% (n = 330,000);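 active means at 10 µM dose, activation of 40% or more, normalized to positive control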;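 further: 100% = tunicamycin at 10 µg/mL and 0% = DMSO alone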
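System: CHO-CHOP luciferase reporter cell line; amount: 500 cells/well; buffer or medium: F12 medium containing 10% fetal bovine serum; incubation: 6 h compound exposure at 37 °C after overnight seeding; measured by: luciferase luminescence after 10 min with Steady-Glo reagent; evaluation: % reporter activation, DMSO baseline versus tunicamycin full activation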
Mdm2 MdmX PPI = inhibitors of human Mdm2/MdmX interaction. O15151+Q00987. inhibition, % at 8 µM. actives 3% (n = 330,000). SaOS-2 split-luciferase Mdm2/MdmX complementation, luminescence. AID 485346;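 active means inhibition of at least 50% at 8 µM in the primary screen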
XBP1 UPR activ = adaptive UPR (XBP1) activation. CHO-XBP1 luciferase reporter, IRE1-XBP1 UPR activation, luminescence; percent of tunicamycin response, DMSO as zero. activation, % at 20 µM. actives 0.33% (n = 330,000). AID 463104;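 active means versus positive control, 20 µM dose yields 30% or more activation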;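 further: 100% = tunicamycin at 10 µg/mL and 0% = DMSO only wells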
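incubation = overnight seeding at 37 °C, 6 h compound treatment at 37 °C | assay system = CHO-XBP1 cells stably carrying IRE1-XBP1-driven luciferase reporter | input = 1000 cells per well | detection = luciferase luminescence | dosing = single point, 20 µM final compound, 1% DMSO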
UBC13 polyUb = blocks human UBC13 polyubiquitin chain formation. TR-FRET. inhibition, % at 20 µM. actives 0.47% (n = 330,000). AID 485273; in the data active means inhibition above about 45%, passing the limit was not always enough
Target sequence (P61088 whole entry, looked up): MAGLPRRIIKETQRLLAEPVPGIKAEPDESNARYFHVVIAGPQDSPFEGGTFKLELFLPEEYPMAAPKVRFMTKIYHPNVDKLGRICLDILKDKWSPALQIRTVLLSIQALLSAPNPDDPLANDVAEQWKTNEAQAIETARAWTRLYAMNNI
Apaf-1 inh conf2 = confirmation of Apaf-1 inhibitors; shares compounds with Apaf1 inhib; reconstituted apoptosome, caspase-3 DEVD-Rh110 fluorescence; inhibition, % at 20 µM; actives 25% (n = 1,800);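 active means mean inhibition of at least 40% at 20 µM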;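 further: plate controls were DMSO wells for no effect and DEVD-CHO caspase inhibitor control wells for full effect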
Rh110 quench = interferes with Rh110 fluorescence, flagging false Apaf-1 inhibitors; activation (fluorescence interference), % at 20 µM; Rh110 fluorescence interference, quenched caspase reaction; shares compounds with Apaf1 inhib; 1,800 tested, under 10 active; AID 504615;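 active means signal rise of 40% or more at 20 µM, treated as a fluorescence artifact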
Fluor interf inh = Apaf-1 inhibitor counter-screen fluorescence artifact | shares compounds with Apaf1 inhib | fluorescence interference counterscreen, Apaf-1 assay format | IC50, µM | 460 tested, under 10 active | AID 588538; call rule not given here
Numbers without * were called inactive; . = not tested or not shown; ! = a repeat was not active.

SMILES | Apaf1 inhib | UPR CHOP act | Mdm2 MdmX PPI | XBP1 UPR activ | UBC13 polyUb | Apaf-1 inh conf2 | Rh110 quench | others
CC1=NN(c2ccccc2)C(=O)C1N=Nc1cccc(O)c1 (stereo unspecified) | 2 | 5 | -128 | 1 | -40 | . | .
COc1ccc(-c2ccc(NS(=O)(=O)c3cc([N+](=O)[O-])c(C)c([N+](=O)[O-])c3)cc2)nn1 | 6 | -1 | -15 | -2 | -6 | . | .
COc1ccc(OCCNc2c([N+](=O)[O-])c(=O)oc3ccccc23)cc1 | 73* | -1 | 15 | -2 | -9 | 87* | -2 | Fluor interf inh=>100
Cc1c(C)n2c(SCC(=O)N3CCN(c4ccccc4)CC3)nnc2[nH]c1=O | -5 | 0 | 2 | -3 | -1 | . | .
COc1ccc(C(CNC(=O)c2cccc(NS(=O)(=O)c3ccc(C)c(F)c3)c2)N(C)C)cc1 (stereo unspecified) | 52* | 0 | 27 | 5 | 13 | 37 | -6
CCCc1[nH]nc2c1C(c1ccc(OC)c(CSC3=NCCS3)c1)C(C#N)=C(N)O2 (stereo unspecified) | 41* | 1 | 23 | -1 | -1 | 43* | 11 | Fluor interf inh=>100
COc1cc(-c2[nH]ncc2CN2CCN(c3cccc(C)n3)CC2)cc(OC)c1OC | -24 | 0 | 15 | -4 | 21 | . | .
Cc1cc(O)c(Sc2ncn[nH]2)cc1NS(=O)(=O)c1ccc(Cl)cc1 | -1 | -1 | -5 | -4 | 6 | . | .
CCOC(=O)N1CCc2c(sc3c2C(=O)NC(c2ccccc2)N3)C1 (stereo unspecified) | 81* | 2 | -31 | 2 | -22 | 20 | 1
CCOC(=O)c1c(NC(=O)CSc2nnc(-c3c[nH]c4ccccc34)n2CCOC)sc2c1CCCC2 | 19 | 4 | 43 | 0 | -5 | . | .
N#CC1(C#N)[C@@H](C(=O)C23CC4CC(CC(C4)C2)C3)C12CCOCC2 | 2 | -1 | 23 | 1 | 12 | . | .
O=C(CN1CCc2cc3c(cc2C1)OCCCO3)Nc1cccc([N+](=O)[O-])c1 | 43* | 1 | 6 | -5 | 1 | 25 | -7
O=C(N/N=C/c1ccc(-c2ccccc2[N+](=O)[O-])o1)c1cccnc1 | 79* | 4 | -4 | 4 | -46 | 43* | 18 | Fluor interf inh=>100
CCOc1ccccc1NC(=O)c1cc(-c2ccccn2)nc2ccccc12 | 53* | -2 | -25 | 1 | -8 | 15 | 7
O=C(Cc1cc(=O)[nH][nH]1)N/N=C/c1cccc2ccccc12 | 54* | -1 | 15 | 3 | -11 | 13 | -1
COC(=O)c1ccccc1-c1ccc(C(c2c(C)[nH][nH]c2=O)c2c(C)[nH][nH]c2=O)o1 | 79* | 1 | 2 | 0 | -44 | 30 | 6
O=C(CN1C(=O)C2C3c4ccccc4C(c4ccccc43)C2C1=O)Nc1ccccc1C(=O)O (stereo unspecified) | 4 | 0 | -1 | -1 | -15 | . | .
O=C(/C=C/c1ccc(-c2ccccc2[N+](=O)[O-])o1)c1ccc(Br)cc1 | 49* | 0 | 9 | 3 | -33 | 39 | 7
CC1CCN(C2=C(NS(=O)(=O)c3ccc(Cl)cc3)C(=O)c3ccccc3C2=O)CC1 | 46* | 1 | -34 | -1 | -45 | 15 | -21
O=C(Cc1cc(=O)[nH][nH]1)N/N=C/c1c(Cl)cccc1Cl | 64*! | -1 | 21 | 0 | 4 | 5 | -2
Cc1ccsc1C(=O)OC(C)C(=O)NC1CCCCC1C (stereo unspecified) | 5 | 3 | -3 | -1 | 2 | . | .
O=C1C=C(/C=C/c2ccccc2)C[C@@H](c2ccc(F)cc2)C1 | 23 | 3 | -14 | 6 | -2 | . | .
CCn1c2c(c3cc(OCC(C)C)ccc31)CCCC2=O | 16 | 1 | 16 | -2 | 29 | . | .
CC(C)[n+]1ccn(C2=C([O-])c3ccccc3C(=O)/C2=N\S(=O)(=O)c2ccccc2)c1 | 46* | -3 | 32 | -3 | -58 | 68* | 3 | Fluor interf inh=>100
Cc1c(S(=O)(=O)Nc2ccc(Oc3ccccc3)cc2)c(=O)n(C)c(=O)n1C | 4 | 0 | 0 | -1 | -2 | . | .
SMILES | Apaf1 inhib | UPR CHOP act | Mdm2 MdmX PPI | XBP1 UPR activ | UBC13 polyUb | Apaf-1 inh conf2 | Rh110 quench | others
O=C(NCc1cccs1)C(=O)NCC1OCCCN1S(=O)(=O)c1cc(F)ccc1F (stereo unspecified) | -6 | 0 | 2 | -3 | -3 | . | .
Cc1ccc(-c2csc(NC(=O)c3cccc([N+](=O)[O-])c3)n2)cc1 | -7 | 2 | 33 | -1 | -9 | . | .
CN(C)c1ccc(N/C=C/C(=O)C(C)(C)C)cc1 | 53* | 3 | 0 | 4 | -18 | -3 | -3
O=S(=O)(c1ccc(Br)cc1)N1CCN(c2ccc3nnc(-c4ccccc4)n3n2)CC1 | 41* | 4 | 40 | 8 | 35 | 55* | 12 | Fluor interf inh=>100
CN1N=C(C(C)(C)C)CC1=O | 41* | -1 | 24 | -2 | -8 | 11 | 7
COc1ccc(CN2C(=O)Cc3c2nc(N)c2c(N)nc(N4CCOCC4)c(C#N)c32)cc1 | 86* | 1 | -20 | 2 | -6 | 25 | 22
O=c1[nH]c(CSc2nnc(NCCCN3CCOCC3)s2)nc2cc(Cl)ccc12 | -8 | 0 | -5 | -3 | 3 | . | .
CC1=NN(c2ccccc2)C(=O)/C1=C/c1ccc(Cl)cc1 | 96* | -1 | 8 | 0 | -44 | 16 | -2
COc1c(Br)cc([N+](=O)[O-])c(OC)c1C(=O)NC(=O)Nc1c(Cl)cccc1Cl | 8 | 1 | 9 | 0 | -6 | . | .
CN1C(C(=O)NCC2CC2)CC2Cn3c(nc4cc5ccccc5cc43)C21 (stereo unspecified) | 41* | 1 | -5 | -1 | 4 | 10 | -2
c1ccc(N2CCN(Cc3nc4ccccc4[nH]3)CC2)nc1 | 5 | 4 | -6 | -3 | 2 | . | .
CC(=O)N1CCN(C(=S)Nc2ccc(SC(F)F)cc2)CC1 | 96* | 1 | 7 | 3 | -8 | 14 | 11
Cc1ccc(C)c(-n2cc[nH]c2=S)c1 | 3 | -3 | 7 | -1 | 10 | . | .
CCN(CC)c1nc(C(F)(F)F)nc2c1nnn2Cc1ccccc1 | 1 | -2 | 14 | -7 | 2 | . | .
COc1cccc(N2CCN(CC(=O)Nc3ccccc3C(=O)NCCc3ccccc3)CC2)c1 | 50* | 2 | -20 | 5 | 29 | 12 | 5
Cc1ccccc1CS(=O)(=O)c1ccc(C(=O)N2CCC(C)CC2)cc1[N+](=O)[O-] | 2 | -2 | 47 | -2 | -12 | . | .
CN(c1ccccc1C(=O)Nc1ccc(CC#N)cc1)S(=O)(=O)c1ccccc1 | -10 | 0 | -15 | 0 | -2 | . | .
